Test results: article PMC7935732 (Targeted Oncology, 2021)
Entries after “also recorded” stand apart in the source; their conditions may differ.

What was measured:
[1] = tested on: advanced and/or metastatic cancers; experiment: Antitumor activity; format: in vivo, human
[2] = tested on: Chinese patients with advanced and/or metastatic cancers; experiment: Safety and tolerability; format: in vivo, human
Outline: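 Safety set: all patients with ≥ 1 dose. Patient-reported AEs were collected during treatment; chemistry, hematology and urinalysis were done at protocol time points. Laboratory and non-laboratory AEs were graded by CTCAE v4.0 and summarized by cohort.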

[3] = Breast cancer treated population, 150 mg (n1 = 10)
[4] = Breast cancer treated population, 200 mg (n1 = 11)
[5] = Breast cancer treated population, Total (n1 = 21)
[6] = Overall population, 150 mg (n = 12)
[7] = Overall population, 200 mg (n = 13)
[8] = Overall population, Total (n = 25)

CCN1CCN(Cc2ccc(Nc3ncc(F)c(-c4cc(F)c5nc(C)n(C(C)C)c5c4)n3)nc2)CC1 [abemaciclib]
Confirmed responder ([1]; 150 mg cohort): 1
Patients achieving PR ([1]; 1 patient in each dose cohort): 2 patients
Best overall response: Complete response (CR) [1, 3]: 0 n (%)
Best overall response: Partial response (PR) [1, 3]: 1 (10.0) n (%)
Best overall response: Progressive disease (PD) [1, 3]: 2 (20.0) n (%)
Disease control rate (CR+PR+SD) [1, 3]: 7 (70.0) n (%)
Overall response rate (CR+PR) [1, 3]: 1 (10.0) n (%)
Best overall response: Complete response (CR) [1, 4]: 0 n (%)
Best overall response: Partial response (PR) [1, 4]: 1 (9.1) n (%)
Best overall response: Progressive disease (PD) [1, 4]: 1 (9.1) n (%)
Disease control rate (CR+PR+SD) [1, 4]: 9 (81.8) n (%)
Overall response rate (CR+PR) [1, 4]: 1 (9.1) n (%)
Best overall response: Complete response (CR) [1, 5]: 0 n (%)
Best overall response: Partial response (PR) [1, 5]: 2 (9.5) n (%)
Best overall response: Progressive disease (PD) [1, 5]: 3 (14.3) n (%)
Disease control rate (CR+PR+SD) [1, 5]: 16 (76.2) n (%)
Overall response rate (CR+PR) [1, 5]: 2 (9.5) n (%)
Best overall response: Complete response (CR) [1, 6]: 0 n (%)
Best overall response: Partial response (PR) [1, 6]: 1 (8.3) n (%)
Best overall response: Progressive disease (PD) [1, 6]: 2 (16.7) n (%)
Disease control rate (CR+PR+SD) [1, 6]: 8 (66.7) n (%)
Overall response rate (CR+PR) [1, 6]: 1 (8.3) n (%)
Best overall response: Complete response (CR) [1, 7]: 0 n (%)
Best overall response: Partial response (PR) [1, 7]: 1 (7.7) n (%)
Best overall response: Progressive disease (PD) [1, 7]: 2 (15.4) n (%)
Disease control rate (CR+PR+SD) [1, 7]: 9 (69.2) n (%)
Overall response rate (CR+PR) [1, 7]: 1 (7.7) n (%)
Best overall response: Complete response (CR) [1, 8]: 0 n (%)
Best overall response: Partial response (PR) [1, 8]: 2 (8.0) n (%)
Best overall response: Progressive disease (PD) [1, 8]: 4 (16.0) n (%)
Disease control rate (CR+PR+SD) [1, 8]: 17 (68.0) n (%)
Overall response rate (CR+PR) [1, 8]: 2 (8.0) n (%)
Complete response (CR) ([1]; all treated patients (n = 25)): No complete response was observed; also recorded: no CR was observed
Disease control rate (DCR) ([1]; all treated patients (n = 25)): 68%
Patients achieving partial response (PR) ([1]; all treated patients (n = 25)): 8%
Grade 5 TEAE of respiratory failure ([2]; 150 mg cohort): ^aOne patient reported Grade 5 TEAE of respiratory failure in 150 mg cohort
Patients who discontinued study treatment due to leukopenia ([2]; 150 mg cohort): 1 patient
Patients with dose reduction from 150 to 100 mg during Cycle 1 ([2]; 150 mg cohort): 5 patients
Alanine aminotransferase increased, TEAE any grade ([2]; 150 mg every 12 h (n = 12)): 5 (41.7) n (%)
Anemia, TEAE any grade ([2]; 150 mg every 12 h (n = 12)): 7 (58.3) n (%)
Bilirubin increased, TEAE any grade ([2]; 150 mg every 12 h (n = 12)): 4 (33.3) n (%)
Blood creatinine increased, TEAE any grade ([2]; 150 mg every 12 h (n = 12)): 6 (50.0) n (%)
Cough, TEAE any grade ([2]; 150 mg every 12 h (n = 12)): 4 (33.3) n (%)
Decreased appetite, TEAE any grade ([2]; 150 mg every 12 h (n = 12)): 9 (75.0) n (%)
Diarrhea, TEAE any grade ([2]; 150 mg every 12 h (n = 12)): 9 (75.0) n (%)
Leukopenia (white blood cell count decreased), TEAE any grade ([2]; 150 mg every 12 h (n = 12)): 9 (75.0) n (%)
Localized edema, TEAE any grade ([2]; 150 mg every 12 h (n = 12)): 3 (25.0) n (%)
Malaise, TEAE any grade ([2]; 150 mg every 12 h (n = 12)): 7 (58.3) n (%)
Nausea, TEAE any grade ([2]; 150 mg every 12 h (n = 12)): 3 (25.0) n (%)
Neutropenia (neutrophil count decreased), TEAE any grade ([2]; 150 mg every 12 h (n = 12)): 10 (83.3) n (%)
Patients with ≥ 1 TEAE (any grade) ([2]; 150 mg every 12 h (n = 12)): 12 (100.0) n (%)
Thrombocytopenia (platelet count decreased), TEAE any grade ([2]; 150 mg every 12 h (n = 12)): 6 (50.0) n (%)
Vomiting, TEAE any grade ([2]; 150 mg every 12 h (n = 12)): 4 (33.3) n (%)
Patients reporting SAE of pulmonary embolism ([2]; 200 mg cohort): 3 patients
Patients reporting SAE of urinary tract infection ([2]; 200 mg cohort): 1 patient
Patients with dose reduction from 200 to 150 mg during Cycle 1 ([2]; 200 mg cohort): 2 patients
Alanine aminotransferase increased, TEAE any grade ([2]; 200 mg every 12 h (n = 13)): 2 (15.4) n (%)
Anemia, TEAE any grade ([2]; 200 mg every 12 h (n = 13)): 5 (38.5) n (%)
Bilirubin increased, TEAE any grade ([2]; 200 mg every 12 h (n = 13)): 1 (7.7) n (%)
Blood creatinine increased, TEAE any grade ([2]; 200 mg every 12 h (n = 13)): 8 (61.5) n (%)
Cough, TEAE any grade ([2]; 200 mg every 12 h (n = 13)): 4 (30.8) n (%)
Decreased appetite, TEAE any grade ([2]; 200 mg every 12 h (n = 13)): 6 (46.2) n (%)
Diarrhea, TEAE any grade ([2]; 200 mg every 12 h (n = 13)): 11 (84.6) n (%)
Leukopenia (white blood cell count decreased), TEAE any grade ([2]; 200 mg every 12 h (n = 13)): 7 (53.8) n (%)
Localized edema, TEAE any grade ([2]; 200 mg every 12 h (n = 13)): 2 (15.4) n (%)
Malaise, TEAE any grade ([2]; 200 mg every 12 h (n = 13)): 6 (46.2) n (%)
Nausea, TEAE any grade ([2]; 200 mg every 12 h (n = 13)): 6 (46.2) n (%)
Neutropenia (neutrophil count decreased), TEAE any grade ([2]; 200 mg every 12 h (n = 13)): 9 (69.2) n (%)
Patients with ≥ 1 TEAE (any grade) ([2]; 200 mg every 12 h (n = 13)): 13 (100.0) n (%)
Thrombocytopenia (platelet count decreased), TEAE any grade ([2]; 200 mg every 12 h (n = 13)): 5 (38.5) n (%)
Vomiting, TEAE any grade ([2]; 200 mg every 12 h (n = 13)): 4 (30.8) n (%)
Anemia TEAE ([2]; Grade 3, 150 mg (n = 12)): 2 (16.7) n (%)
Blood bilirubin increased TEAE ([2]; Grade 3, 150 mg (n = 12)): 1 (8.3) n (%)
Diarrhea TEAE ([2]; Grade 3, 150 mg (n = 12)): 1 (8.3) n (%)
Embolism TEAE ([2]; Grade 3, 150 mg (n = 12)): 1 (8.3) n (%)
Hyponatraemia TEAE ([2]; Grade 3, 150 mg (n = 12)): 2 (16.7) n (%)
Leukopenia (white blood cell count decreased) TEAE ([2]; Grade 3, 150 mg (n = 12)): 0 n (%)
Lung infection TEAE ([2]; Grade 3, 150 mg (n = 12)): 1 (8.3) n (%)
Malaise TEAE ([2]; Grade 3, 150 mg (n = 12)): 1 (8.3) n (%)
Muscular weakness TEAE ([2]; Grade 3, 150 mg (n = 12)): 1 (8.3) n (%)
Neutropenia (neutrophil count decreased) TEAE ([2]; Grade 3, 150 mg (n = 12)): 5 (41.7) n (%)
Patients with ≥ 1 TEAE of Grade ≥ 3 ([2]; Grade 3, 150 mg (n = 12)): 8 (66.7) n (%)
Thrombocytopenia (platelet count decreased) TEAE ([2]; Grade 3, 150 mg (n = 12)): 3 (25.0) n (%)
Vomiting TEAE ([2]; Grade 3, 150 mg (n = 12)): 0 n (%)
Anemia TEAE ([2]; Grade 3, 200 mg (n = 13)): 0 n (%)
Blood bilirubin increased TEAE ([2]; Grade 3, 200 mg (n = 13)): 0 n (%)
Diarrhea TEAE ([2]; Grade 3, 200 mg (n = 13)): 3 (23.1) n (%)
Embolism TEAE ([2]; Grade 3, 200 mg (n = 13)): 0 n (%)
